Measured values from different studies.
Lines come from different studies, so protocols differ.
Cell line: MCF7
Observed: cell growth or viability

Compound	test	conditions	GI50 [µM]
COc1cc2c(OC)nc3c4cc5c(cc4cc(OCCCN4CCCC4)c3c2cc1OC)OCO5	MTT	72 h	8.6
COc1ccc(C(=O)/C=C/c2cccc(Cl)c2Cl)cc1S(N)(=O)=O	SRB	48 h	3.2
COc1cc(C(CC(=O)c2ccc(Cl)cc2)NCCc2ccc(O)c(O)c2)ccc1O (stereo not drawn)	MTT	–	1.09
COc1ccc(C(=O)/C=C/c2ccccc2Br)cc1S(N)(=O)=O	SRB	48 h	2.9
Cc1ccc(C)c(COc2cc(NC(=O)c3ccc4c(c3)OCO4)ccc2N(C)S(C)(=O)=O)c1	SRB	48 h	0.12
COc1cccc2c1C(=O)c1c(O)c3c(c(O)c1C2=O)C[C@@](O)(C(=O)CO)C[C@@H]3O[C@H]1C[C@H](N)[C@H](O)[C@H](C)O1	MTT	–	0.02
COc1cc2c(Nc3ccc(Br)cc3F)ncnc2cc1OCC1CCN(C)CC1	MTT	72 h	0.25
COc1cccc(Oc2ccccc2NC(=O)CNC(=O)c2cccc3ccccc23)c1	SRB	48 h	0.1
COc1cc2c(OC)nc3c4cc5c(cc4cc(OCCCN(C)C)c3c2cc1OC)OCO5	MTT	72 h	27
COc1cc(C(CC(=O)c2ccc(Br)cc2)NCCc2ccc(O)c(O)c2)ccc1O (stereo not drawn)	MTT	–	0.02
COc1cc2c(OC)nc3c4cc5c(cc4cc(OCCCN4CCC(N6CCCCC6)CC4)c3c2cc1OC)OCO5	MTT	72 h	1.5
COc1cc(C(CC(=O)c2ccc(C(C)(C)C)cc2)NCCc2ccc(O)c(O)c2)ccc1O (stereo not drawn)	MTT	–	2.6
COc1ccc(C(=O)/C=C/c2ccc(Cl)c(Cl)c2)cc1S(N)(=O)=O	SRB	48 h	1.1
COc1cc(-c2ccc(-c3ccc(C(=N)N)nc3)s2)cc(OC)c1OC	SRB	–	1.3
COc1ccc(C(=O)/C=C/c2c(F)cccc2Cl)cc1S(N)(=O)=O	SRB	48 h	2.2
CN1CCN(c2ccc(Nc3ncc4cc(C#N)c(=O)n(C5CCCC5)c4n3)cc2)CC1	resazurin	96 h	0.15
CCN(CC)CCCOc1cc2cc3c(cc2c2nc(OC)c4cc(OC)c(OC)cc4c12)OCO3	MTT	72 h	23
COc1ccc(C(=O)/C=C/c2cccnc2)cc1S(N)(=O)=O	SRB	48 h	4.9
